Experimental data taken from ChEMBL document CHEMBL2321795, “Solubility-driven optimization of (pyridin-3-yl) benzoxazinyl-oxazolidinones leading to a promising antibacterial agent” (J Med Chem, 2013).
Values after ≈ are worked out from the molar mass of the structure shown.

How the values were obtained:
Enterococcus faecalis [1] = test: Antibacterial activity against Enterococcus faecalis after 16 hrs by NCCLS agar dilution method; format: functional
Method in brief: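 Agar dilution MIC per NCCLS, 6 E. faecalis strains. Stock was 320 μg/mL in 50% water/DMSO, serially 2-fold diluted in sterile water, then 10-fold into Mueller–Hinton agar to give 16–0.03125 μg/mL final. Inocula came from MH broth cultures grown 8 h at 35 °C, adjusted to 0.5 McFarland and spotted by multipoint inoculator. Plates were read after 16 h at 35 °C.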

Staphylococcus aureus [2] = test: Antibacterial activity against linezolid-resistant Staphylococcus aureus after 16 hrs by NCCLS agar dilution method; format: functional
Method in brief: (§1)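 Agar dilution MIC. Stocks were 320 μg/mL in 50% aqueous DMSO, 2-fold serially diluted in sterile water, then diluted 10-fold into Mueller–Hinton agar to give 16–0.03125 μg/mL final. Organisms were grown in MH broth at 35 °C for 8 h and adjusted to 0.5 McFarland. They were spotted onto drug-containing plates with a multipoint inoculator and incubated at 35 °C for 16 h. Linezolid was the positive control.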

[3] = test system: Staphylococcus epidermidis; test: Antibacterial activity against linezolid-resistant Staphylococcus epidermidis after 16 hrs by NCCLS agar dilution method; format: functional; method in brief: as §1
[4] = test system: Staphylococcus epidermidis; test: Antibacterial activity against methicillin-sensitive Staphylococcus epidermidis after 16 hrs by NCCLS agar dilution method; format: functional; method in brief: as §1
Staphylococcus aureus [5] = test: Antibacterial activity against methicillin-resistant Staphylococcus aureus after 16 hrs by NCCLS agar dilution method; format: functional; method in brief: as §1
Enterococcus faecium = test: Antibacterial activity against linezolid-resistant Enterococcus faecium after 16 hrs by NCCLS agar dilution method; format: functional; method in brief: as §1
Streptococcus pneumoniae = test: Antibacterial activity against penicillin-resistant Streptococcus pneumoniae after 16 hrs by NCCLS agar dilution method; format: functional; method in brief: as §1
Staphylococcus aureus [6] = test: Antibacterial activity against Staphylococcus aureus ATCC 29213 after 16 hrs by NCCLS agar dilution method; format: functional; settings: ATCC 29213, 16 h; method in brief: as §1
Staphylococcus aureus [7] = test: Antibacterial activity against methicillin-sensitive Staphylococcus aureus after 16 hrs by NCCLS agar dilution method; format: functional; method in brief: as §1
[8] = test system: Staphylococcus epidermidis; test: Antibacterial activity against methicillin-resistant Staphylococcus epidermidis after 16 hrs by NCCLS agar dilution method; format: functional; method in brief: as §1
Enterococcus faecalis [9] = test: Antibacterial activity against linezolid-resistant Enterococcus faecalis after 16 hrs by NCCLS agar dilution method; format: functional; method in brief: as §1
Staphylococcus aureus [10] = test: Antibacterial activity against methicillin-sensitive Staphylococcus aureus ATCC 19636 infected in po dosed systemic infection mouse model administered 1 hr post infection measured after 48 hrs; format: functional; settings: ATCC 19636, po
Method in brief: (§2)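 Female ICR mice weighing 20–22 g, six per group, received 0.5 mL of 10⁷–10⁸ CFU/mL S. aureus intraperitoneally as a lethal systemic challenge. Dosing was oral or intravenous 1 h post-infection at 2.5, 5, 10 and 20 mg/kg, with linezolid as comparator.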

Staphylococcus aureus [11] = test: Antibacterial activity against methicillin-sensitive Staphylococcus aureus ATCC 19636 infected in iv dosed systemic infection mouse model administered 1 hr post infection measured after 48 hrs; format: functional; settings: ATCC 19636, iv; method in brief: as §2
hERG (KCNH2) = hERG (KCNH2) (Homo sapiens, UniProt Q12809); test: Inhibition of human ERG at 30 uM relative to control
hERG (KCNH2), sequence (Q12809 whole entry): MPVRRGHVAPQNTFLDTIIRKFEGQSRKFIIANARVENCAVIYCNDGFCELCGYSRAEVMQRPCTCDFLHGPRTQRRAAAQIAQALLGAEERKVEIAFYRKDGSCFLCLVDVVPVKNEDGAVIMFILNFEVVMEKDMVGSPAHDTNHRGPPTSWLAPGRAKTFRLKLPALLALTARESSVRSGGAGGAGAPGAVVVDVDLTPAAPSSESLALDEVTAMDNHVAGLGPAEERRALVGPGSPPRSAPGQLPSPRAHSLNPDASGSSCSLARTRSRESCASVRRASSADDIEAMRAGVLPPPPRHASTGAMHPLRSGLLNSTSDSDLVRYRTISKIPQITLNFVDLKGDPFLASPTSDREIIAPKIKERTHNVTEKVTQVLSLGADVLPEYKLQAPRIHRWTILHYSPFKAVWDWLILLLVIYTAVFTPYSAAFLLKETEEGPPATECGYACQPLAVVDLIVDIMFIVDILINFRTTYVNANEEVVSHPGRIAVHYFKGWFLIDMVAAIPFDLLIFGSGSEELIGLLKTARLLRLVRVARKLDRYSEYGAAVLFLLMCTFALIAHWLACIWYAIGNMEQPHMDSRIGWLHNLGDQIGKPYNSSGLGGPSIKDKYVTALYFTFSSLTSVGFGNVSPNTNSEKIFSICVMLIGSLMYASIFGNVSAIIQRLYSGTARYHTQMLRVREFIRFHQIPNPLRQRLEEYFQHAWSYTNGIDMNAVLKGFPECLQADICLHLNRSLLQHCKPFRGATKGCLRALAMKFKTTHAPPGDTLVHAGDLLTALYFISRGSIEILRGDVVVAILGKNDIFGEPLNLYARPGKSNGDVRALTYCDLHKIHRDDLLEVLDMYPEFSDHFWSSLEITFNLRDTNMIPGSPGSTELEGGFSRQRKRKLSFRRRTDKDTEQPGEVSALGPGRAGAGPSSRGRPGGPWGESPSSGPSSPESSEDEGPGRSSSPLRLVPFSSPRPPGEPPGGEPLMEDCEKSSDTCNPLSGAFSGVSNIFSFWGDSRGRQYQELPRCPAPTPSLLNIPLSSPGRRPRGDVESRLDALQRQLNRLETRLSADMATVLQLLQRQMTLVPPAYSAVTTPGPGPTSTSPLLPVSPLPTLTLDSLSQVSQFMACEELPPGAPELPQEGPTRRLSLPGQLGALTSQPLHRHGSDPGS

| Structure (SMILES) | MIC (Enterococcus faecalis [1]) [µg/mL] | MIC (Staphylococcus aureus [2]) [µg/mL] | MIC [3] [µg/mL] | MIC [4] [µg/mL] | MIC (Staphylococcus aureus [5]) [µg/mL] | MIC (Enterococcus faecium) [µg/mL] | MIC (Streptococcus pneumoniae) [µg/mL] | MIC (Staphylococcus aureus [6]) [µg/mL] | MIC (Staphylococcus aureus [7]) [µg/mL] | MIC [8] [µg/mL] | MIC (Enterococcus faecalis [9]) [µg/mL] | ED50 (Staphylococcus aureus [10]) [mg/kg] | ED50 (Staphylococcus aureus [11]) [mg/kg] | inhibition at 30 µM (hERG (KCNH2)) [%] |
| --- | --- | --- | --- | --- | --- | --- | --- | --- | --- | --- | --- | --- | --- | --- |
| O=C1OCCN1c1ccc(-c2ccc3c(c2)OC[C@H]2[C@H](CO)OC(=O)N32)cn1 | 1 (≈ 2.61 µM) | 16 (≈ 41.7 µM) | 2 (≈ 5.22 µM) | 0.5 (≈ 1.3 µM) | 0.5 (≈ 1.3 µM) | 4 (≈ 10.4 µM) | 0.5 (≈ 1.3 µM) | 0.5 (≈ 1.3 µM) | 0.5 (≈ 1.3 µM) | 0.5 (≈ 1.3 µM) | 4 (≈ 10.4 µM) | – | – | – |
| Cn1nnc(-c2ccc(-c3ccc(N4C[C@H](CO)OC4=O)cc3F)cn2)n1 [TEDIZOLID] | – | 8 (≈ 21.6 µM) | 2 (≈ 5.4 µM) | – | – | 2 (≈ 5.4 µM) | – | 0.25 (≈ 0.675 µM) | – | – | 2 (≈ 5.4 µM) | – | – | – |
| CC(=O)NC[C@H]1CN(c2ccc(N3CCOCC3)c(F)c2)C(=O)O1 [LINEZOLID] | – | > 8 | 8 (≈ 23.7 µM) | 1 (≈ 2.96 µM) | 1 (≈ 2.96 µM) | 16 (≈ 47.4 µM) | – | 1 (≈ 2.96 µM) | 1 (≈ 2.96 µM) | 2 (≈ 5.93 µM) | – | 8.28 | 7.07 | – |
| C[C@@H](O)C(=O)c1ccc(-c2ccc3c(c2)OC[C@H]2[C@H](CO)OC(=O)N32)cn1 | 1 (≈ 2.7 µM) | 8 (≈ 21.6 µM) | 4 (≈ 10.8 µM) | 0.125 (≈ 0.338 µM) | 0.125 (≈ 0.338 µM) | 4 (≈ 10.8 µM) | 0.25 (≈ 0.675 µM) | 0.25 (≈ 0.675 µM) | 0.25 (≈ 0.675 µM) | 0.125 (≈ 0.338 µM) | 4 (≈ 10.8 µM) | – | – | 18.4 |
| Cc1cc(C#N)ncc1-c1ccc2c(c1)OC[C@H]1[C@H](CO)OC(=O)N21 | 4 (≈ 11.9 µM) | – | – | 0.25 (≈ 0.741 µM) | 0.25 (≈ 0.741 µM) | – | 1 (≈ 2.96 µM) | – | 0.25 (≈ 0.741 µM) | 0.25 (≈ 0.741 µM) | – | – | – | – |
| O=C1O[C@@H](CO)[C@@H]2COc3cc(-c4ccc(Cn5cncn5)nc4)ccc3N12 | 1 (≈ 2.64 µM) | 16 (≈ 42.2 µM) | 8 (≈ 21.1 µM) | 0.5 (≈ 1.32 µM) | 0.5 (≈ 1.32 µM) | 8 (≈ 21.1 µM) | 0.5 (≈ 1.32 µM) | 1 (≈ 2.64 µM) | 0.5 (≈ 1.32 µM) | 0.5 (≈ 1.32 µM) | 8 (≈ 21.1 µM) | – | – | – |
| NCC1CN(c2ccc(-c3ccc4c(c3)OC[C@H]3[C@H](CO)OC(=O)N43)cn2)C(=O)O1 (some centres not stated) | 1 (≈ 2.42 µM) | – | – | 0.5 (≈ 1.21 µM) | 1 (≈ 2.42 µM) | – | 2 (≈ 4.85 µM) | – | 1 (≈ 2.42 µM) | 2 (≈ 4.85 µM) | – | – | – | – |
| CN1CCN(c2ccc(-c3ccc4c(c3)OC[C@H]3[C@H](CO)OC(=O)N43)cn2)CC1 | 2 (≈ 5.04 µM) | – | – | 2 (≈ 5.04 µM) | 4 (≈ 10.1 µM) | – | 4 (≈ 10.1 µM) | – | 2 (≈ 5.04 µM) | 4 (≈ 10.1 µM) | – | – | – | – |
